APOBEC3G inh: blocks human APOBEC3G single-stranded DNA deamination; Q9HC16; recombinant A3G, ssDNA deamination FAM/TAMRA fluorescence; inhibition, % at 20 µM; 0.28% of 330,000 active; AID 493012;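 active = inhibition of at least 40% at 20 µM, with no more than 30% in the related APOBEC3A deaminase screen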;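 note: plate controls were DMSO wells with A3G for no effect and wells lacking A3G enzyme for full effect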
HCV core dimer: blocks dimerization of HCV core protein. 0.33% of 300,000 active. inhibition, % at 5 µM. TR-FRET GST/Flag-core106 dimerization, 1536-well;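 active = inhibition above the mean of all tested compounds plus 3 SD, set per screening campaign, cut at about 45% in these data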
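System – GST-tagged and Flag-tagged HCV core protein residues 1-106 · Repeats – one well for each compound · Technique – TR-FRET 671 and 617 nm emission · Doses – one concentration, 5 µM, in 0.5% DMSO · Times – 4 h, 22.5 °C incubation · Also added – Eu donor and XL665 acceptor anti-tag antibodies · Measure – percent inhibition of core106 dimerization signal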
ABHD5 PLIN5 PPI: inhibitors of human ABHD5-perilipin-5 interaction; Q00G26+Q8WTS1; Split G. princeps luciferase complementation, luminescence, 4 h; inhibition, % at 4 µM; 0.78% of 360,000 active;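 active = inhibition above the mean inhibition across every tested compound plus 3 SD, cut at about 22% in these data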;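 note: 0% = DMSO only wells and the 100% control is not disclosed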
PRMT1 FP inh: PRMT1 (human) inhibition, primary screen | Q99873 | recombinant PRMT1, activity-based probe fluorescence polarization | inhibition, % at 2.79 µM | 1.3% of 370,000 active | AID 652257;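 active = inhibition above about 21% made by adding two undisclosed values, limit read from the data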
Target sequence (Q99873 whole entry, looked up): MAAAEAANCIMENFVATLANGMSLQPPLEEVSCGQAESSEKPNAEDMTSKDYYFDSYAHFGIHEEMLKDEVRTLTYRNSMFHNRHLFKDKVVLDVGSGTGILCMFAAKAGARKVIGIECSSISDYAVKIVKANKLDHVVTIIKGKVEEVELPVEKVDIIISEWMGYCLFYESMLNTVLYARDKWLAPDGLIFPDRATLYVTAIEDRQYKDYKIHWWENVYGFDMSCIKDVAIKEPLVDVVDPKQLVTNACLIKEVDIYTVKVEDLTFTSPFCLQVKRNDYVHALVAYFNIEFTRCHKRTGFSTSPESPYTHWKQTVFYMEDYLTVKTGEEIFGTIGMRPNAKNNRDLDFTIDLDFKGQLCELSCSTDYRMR
NS3 helicase inh: blocks Hepatitis C virus NS3 helicase unwinding. NS3 helicase DNA unwinding, Cy5 molecular beacon fluorescence. inhibition, % at 10.9 µM. 0.56% of 290,000 active;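 active = inhibition above the mean of all tested compounds plus 3 SD, set per campaign, cut at about 35% in these data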;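 note: 0% = DMSO wells and 100% = thioflavine S control wells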
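Assay system: hepatitis C virus NS3 helicase domain fragment enzyme. Also added: annealed dual-labelled DNA beacon duplex, ATP-started. Timing: 1 h reaction at 25 °C, ATP-initiated. Technique: Cy5 fluorescence at 0 and 60 min, beacon hairpin quenching. Evaluation: % inhibition of unwinding. Replication: one well per compound.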
APOBEC3A inh: human APOBEC3A DNA deaminase inhibition | inhibition, % at 20 µM | recombinant A3A, FAM/TAMRA ssDNA deamination fluorescence | 0.41% of 330,000 active;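 active = at least 40% inhibition at 20 µM here, with at most 30% in a related deaminase screen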;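 note: plate controls were A3A with DMSO for no effect and wells lacking A3A enzyme for full effect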
Target sequence (P31941 whole entry, looked up): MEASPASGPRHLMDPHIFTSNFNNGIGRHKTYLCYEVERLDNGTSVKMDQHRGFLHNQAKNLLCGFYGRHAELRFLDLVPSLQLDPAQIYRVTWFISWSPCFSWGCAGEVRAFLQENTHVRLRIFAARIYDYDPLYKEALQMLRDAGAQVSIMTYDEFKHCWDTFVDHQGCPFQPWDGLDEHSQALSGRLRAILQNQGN
ABHD5 PLIN5 conf: ABHD5-PLIN5 interaction inhibition, confirmed; biochemical ABHD5-PLIN5 interaction, luminescence; 67% of 2,200 active; AID 651612; inhibition, % at 4 µM; shares compounds with ABHD5 PLIN5 PPI; in the data active = inhibition above about 23%;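 note: 0% = DMSO vehicle wells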
HNF4 counter: HNF4 split-luciferase signal hit, counter-screen; shares compounds with ABHD5 PLIN5 PPI; HNF4 dimerization, luminescence, biochemical; inhibition, % at 4 µM; 77% of 2,200 active;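 active = mean inhibition across replicate wells exceeding the computed hit threshold, cut at about 13% in these data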;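 note: light from luciferase halves that rejoin when HNF4 fusion proteins dimerize; 0% = DMSO only wells and the 100% control is not given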
Numbers without * were called inactive; nt = no result shown. An excerpt weighted towards active compounds, which were near 2.9% of everything screened.

SMILES	APOBEC3G inh	HCV core dimer	ABHD5 PLIN5 PPI	PRMT1 FP inh	NS3 helicase inh	APOBEC3A inh	ABHD5 PLIN5 conf	HNF4 counter
CN1C2CCC1/C(=C\c1ccccc1F)C(=O)/C2=C/c1ccccc1F	-8.6	4.6	24.8*	-2.3	-65.0	-2.9	26.3*	27.5*
Cc1nc(-c2ccccc2)sc1C(=O)Nc1ccc(S(N)(=O)=O)cc1	3.6	-7.4	6.4	2.0	-15.4	0.8	nt	nt
C/C=C\C(=O)Nc1cccc(C2=NOC3(C2)C[C@H](C(N)=O)N(C(=O)/C=C/CC)C3)c1 (some centres undefined)	2.7	-4.2	7.7	-0.3	nt	0.7	nt	nt
Cc1ccc(NC(=O)c2ccccc2)cc1	4.0	1.5	5.6	1.5	5.3	5.7	nt	nt
CN(C)CCCN(C(=O)c1ccco1)c1nc2ccc(Cl)cc2s1	-3.8	2.0	23.9*	-1.5	-6.2	-4.9	17.6	9.5
CCOC(=O)N1C/C(=C\c2ccccc2)C(=O)/C(=C/c2ccccc2)C1	nt	nt	68.6*	1.4	-8.8	nt	103.0*	107.6*
C/C=C/C=C/C(=O)[C@@H]1[C@@H]([C@]2(C)OC(=O)C(C)=C2O)[C@H]2/C(=C(O)/C=C/C=C/C)C(=O)[C@]1(C)C(=O)C2(C)O (some centres undefined)	11.2	13.4	34.6*	11.7	nt	12.8	43.7*	25.0*
CCN(CC)c1ccc(N=Nc2nn(C)c(C)c2[N+](=O)[O-])cc1	3.3	-37.5	25.3*	1.6	0.0	5.4	28.6*	32.6*
COc1ccc(CCc2nnc(N)s2)cc1OC	-0.8	-2.1	-8.0	0.6	2.2	-1.4	nt	nt
O=C(c1ccccc1Cl)c1c(O)c2ccccc2oc1=O	9.3	-6.8	-8.8	1.3	nt	3.7	nt	nt
COc1ccc(S[C@]2(C(=O)N3CCCC3)CC(=O)N(C(=O)Nc3ccc(C)c(Cl)c3)[C@@H]2c2ccc(OC)cc2)cc1	nt	nt	nt	2.6	nt	nt	nt	nt
COc1ccc(C(C(=O)NC2CCCC2)N(Cc2cccnc2)C(=O)Cc2cccs2)c(OC)c1 (centres undefined)	-6.9	3.6	3.8	4.6	0.7	-2.5	nt	nt
O=C(Nc1ccccc1N1CCCCC1)c1ccc(-c2cccc(Cl)c2)o1	-2.9	-8.7	2.6	-3.5	-15.5	1.0	nt	nt
CCN1/C(=C/C=C/c2oc3ccc(-c4ccccc4)cc3[n+]2CC)Oc2ccc(-c3ccccc3)cc21	-13.1	0.9	37.1*	-13.7	-35.0	1.1	92.1*	59.9*
C[C@]12c3[nH]c4cc(-c5ccco5)ccc4c3CCN1C(=O)[C@@H](CC(=O)NCc1ccco1)C[C@@H]2C(=O)N1CCOCC1	1.1	nt	9.0	10.6	nt	2.0	nt	nt
Cc1cc(Oc2cccnc2)ccc1NC(=O)Cc1c(C)[nH]c2ccccc12	nt	nt	nt	-0.4	nt	nt	nt	nt
O=C1/C(=C/c2ccccc2)CCc2ccc(Cl)nc21	nt	nt	75.6*	2.8	nt	nt	91.2*	74.5*
Cc1cccnc1NC(=O)CCc1nnc2ccc(NCc3ccco3)nn12	2.8	-3.0	32.0*	12.6	5.9	1.7	11.0	6.0
Cc1nccn1-c1ccc(NC(=O)[C@@H](Cc2ccccc2)NC(=O)[C@H]2O[C@@H](n3ccc(=O)[nH]c3=O)[C@H](O)[C@@H]2O)cc1	nt	nt	nt	-6.4	nt	nt	nt	nt
CN(C)CCC(=O)N1C/C(=C/c2ccccc2)C(=O)/C(=C\c2ccccc2)C1	nt	nt	95.5*	10.5	nt	nt	102.6*	106.4*
CCc1ccc(NC(=O)c2cc(Br)ccc2Br)cc1	-6.3	-1.7	nt	-0.1	-0.9	2.9	nt	nt
O=C1C=C(c2ccccc2)C(=O)N1Nc1ccccc1	10.2	3.4	86.2*	22.0*	2.8	3.0	99.5*	107.4*
COC(=O)c1ccc(NC(=O)CCc2nnc3ccc(NCc4ccco4)nn23)cc1	4.6	8.5	56.7*	9.8	0.5	7.1	14.3	14.3*
COc1cccc(/C=C/C(=O)c2ccc(NS(=O)(=O)c3ccc(C)cc3)cc2)c1	-6.0	12.2	32.1*	0.9	-12.2	-3.8	79.5*	61.4*
Cc1cccn2c(=O)c3cc(C#N)c(=NC(=O)c4ccco4)n(Cc4ccco4)c3nc12	32.5	26.7	39.0*	12.4	4.9	24.2	22.6*	54.4*
SMILES	APOBEC3G inh	HCV core dimer	ABHD5 PLIN5 PPI	PRMT1 FP inh	NS3 helicase inh	APOBEC3A inh	ABHD5 PLIN5 conf	HNF4 counter
CCCCOCCCNC(=O)C[C@@H]1C[C@@]2(C(=O)OC)CCCCC=C2N(Cc2ccc(Cl)cc2Cl)C1=O	nt	nt	0.8	0.4	nt	nt	nt	nt
Cc1ccc(C(=O)N(CCCN(C)C)c2nc3ccc(Cl)cc3s2)cc1C	2.7	-7.9	28.4*	2.6	-57.4	4.4	21.6	11.8
C=C1C(=O)O[C@@H]2[C@H]1[C@@H](OC(=O)/C(C)=C/C)C/C(C)=C\C(=O)/C=C(\C)[C@@H]2O	-4.0	5.3	42.1*	7.6	nt	-0.3	61.9*	72.1*
Cc1ccc2sc(N(CCCN(C)C)C(=O)c3ccc(Br)s3)nc2c1C	-5.3	6.0	26.8*	3.9	-10.1	1.0	15.7	3.1
Cc1ccc(Cl)cc1-n1c(=O)cc(N2CCN(C(=O)c3ccco3)CC2)[nH]c1=O	2.7	-2.6	23.2*	1.4	16.9	1.9	5.0	4.0
CCOC(=O)C1=C(C(=O)OCC)C2N(Cc3ccc(C#N)cc3)c3ccccc3[C@@]23C[C@@H](C(=O)OC)N(S(=O)(=O)c2cccs2)C3=N1 (some centres undefined)	nt	nt	nt	1.9	nt	nt	nt	nt
COc1ccc(C2=CCCCCC2)cc1OC	nt	nt	-5.4	-1.1	nt	nt	nt	nt
Cc1ccc(Nc2c(-c3ccc(C)o3)nc3ncccn23)cc1	-2.0	-5.3	2.6	11.3	17.8	-7.8	nt	nt
CC(=O)C(=Cc1ccc(-c2ccccc2)cc1)C(=O)c1ccccc1	nt	nt	95.5*	-0.8	nt	nt	98.2*	95.9*
O=C(Nc1cccc([N+](=O)[O-])c1)OCc1ccc2c(c1)OCO2	nt	nt	nt	1.8	nt	nt	nt	nt
Cc1cc(C(=O)CSc2nnnn2-c2ccccc2)c(C)n1CC1CCCO1 (centres undefined)	-2.6	9.2	-7.0	-2.3	8.2	-3.2	nt	nt
O=c1n(Cc2ccccc2)c(O)c2n1Cc1ccccc1N=C2c1ccccc1	nt	nt	3.9	2.5	nt	nt	nt	nt
Cc1cccc(C(=O)N2CCCCCC2)c1[N+](=O)[O-]	-2.8	7.9	73.9*	-0.3	2.9	-1.9	2.5	2.9
CCN(Cc1ccncc1)Cc1ccc(OC)cc1OC	-6.9	-10.6	26.3*	-6.7	4.5	1.8	-1.2	7.7
